Blank lines part the entries; values can stand above or below the compound they belong to.
Experiments:
human Ero1α = biological target: T1, human Ero1α (Homo sapiens, UniProt Q96HE7, C104A/C131A/C166A); experiment: Amplex Red/Ero1α catalytic assay; format: biochemical
T1 sequence (Q96HE7 22-468 C104A/C131A/C166A): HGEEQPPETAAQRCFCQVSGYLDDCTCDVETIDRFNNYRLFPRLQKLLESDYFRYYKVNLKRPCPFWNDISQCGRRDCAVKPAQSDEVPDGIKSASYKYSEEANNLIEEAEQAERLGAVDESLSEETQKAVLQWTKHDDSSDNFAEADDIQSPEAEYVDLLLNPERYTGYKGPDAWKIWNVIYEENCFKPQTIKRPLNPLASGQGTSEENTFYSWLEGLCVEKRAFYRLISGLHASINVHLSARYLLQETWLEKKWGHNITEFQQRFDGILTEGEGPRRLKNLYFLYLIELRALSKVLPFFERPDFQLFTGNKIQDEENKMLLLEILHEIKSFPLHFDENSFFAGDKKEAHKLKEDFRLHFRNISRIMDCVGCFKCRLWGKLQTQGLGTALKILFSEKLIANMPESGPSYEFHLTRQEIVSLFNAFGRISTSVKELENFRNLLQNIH
Summary of the method: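 Hyperactive His-tagged human Ero1α (residues 22–468) expressed in E. coli BL21(DE3)RIL, Ni-NTA purified, oxidised with ferricyanide, monomeric gel-filtration fraction; 0.0625 mg/mL enzyme with HRP, 25 μM Amplex Red, human PDI (18–479) substrate 0.250–0.008 mg/mL, test compound 200–0.01 μM, 50 mM sodium phosphate pH 7.4; 30 min, 37 °C; fluorescence Ex 530/Em 590; two experiments in triplicate.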

U266 cells [1] = experiment: Annexin V/propidium iodide double-staining assay; format: cell-based; settings: 25 μM, 18 h
Summary of the method: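 U266 cells exposed to DMSO vehicle or 25 μM test compound for 18 h, then washed in ice-cold PBS and stained with Annexin V-FITC/PI in binding buffer for 15 min at 37 °C in the dark. Flow cytometry counted at least 10,000 cells per sample. Means ± SD from three independent experiments.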

U266 cells [2] = experiment: Western blot analysis of ER stress markers; format: cell-based; settings: U266, 2, 4 and 8 h
Summary of the method: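 U266 lysates taken after 2, 4 and 8 h with DMSO or test compound, run on 8–10% SDS-PAGE and transferred to PVDF. Membranes blocked 1 h at room temperature in 5% milk/TBST, probed overnight at 4 °C for p-eIF2α, ATF4, ATF6 and β-actin, then HRP secondary for 1 h. Chemiluminescent detection; n=3 independent assays.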

Solubility observations = format: physicochemical
normal PBMCs = experiment: Cell death in normal PBMCs; format: cell-based; settings: data not shown
Ero1L = settings: cited from earlier work

Structure (SMILES): CC1=NN(c2ccccc2)C(=O)/C1=C/c1ccc(-c2cccc(Br)c2)o1 [AK968]
Activity against Ero1L (derivative screen, Supplementary Fig. 2) (human Ero1α): inactive

Structure (SMILES): CC1=NN(c2ccc(C)cc2)C(=O)/C1=C/c1ccc(-c2ccc(C(=O)O)cc2)o1 [AN968]
Activity against Ero1L (derivative screen, Supplementary Fig. 2) (human Ero1α): marginally active

Structure (SMILES): O=C(O)c1cc(N2N=C(C(F)(F)F)/C(=C/c3ccc(-c4ccccc4)o3)C2=O)ccc1Cl [EN460]
Apoptosis (Annexin V positive cells) (U266 cells [1]): induces apoptosis | ATF4 level (U266 cells [2]): modest increase | full length ATF6 level (U266 cells [2]): reduced levels | p-eIF2α level (U266 cells [2]): robust increase | Solubility (Solubility observations): poor solubility | Reachable concentration in vitro (Solubility observations; limited by poor solubility): ≤ 200 µM | Mode of Ero1L inhibition (human Ero1α; increasing substrate PDI with different EN460 concentrations): competitive | Km (human Ero1α; substrate PDI, with EN460): increased | Vmax (human Ero1α; substrate PDI, with EN460): largely stated the same | Cell death in normal PBMCs (normal PBMCs): sufficient to induce cell death | Inhibition of the Ero1L enzyme (Ero1L): low micromolar range

Next, values leading:

Solubility in physiological buffers (Solubility observations; e.g. PBS pH 7.4): less soluble
Structure (SMILES): [N-]=[N+]=Nc1ccc(-c2ccc(/C=C3/C(=O)N(c4ccc(Cl)c(C(=O)O)c4)N=C3C(F)(F)F)o2)cc1 [PB-11, (E)-5-(4-((5-(4-azidophenyl)furan-2-yl)methylene)-5-oxo-3-(trifluoromethyl)-4,5-dihydro-1H-pyrazol-1-yl)-2-chlorobenzoic acid]

Solubility (Solubility observations): comparable in solubility to EN460
Structure (SMILES): [N-]=[N+]=Nc1cccc(-c2ccc(/C=C3/C(=O)N(c4ccc(Cl)c(C(=O)O)c4)N=C3C(F)(F)F)o2)c1 [PB-10, (E)-5-(4-((5-(3-azidophenyl)furan-2-yl)methylene)-5-oxo-3-(trifluoromethyl)-4,5-dihydro-1H-pyrazol-1-yl)-2-chlorobenzoic acid]
